Assay results from publication PMC2645915 (Biochemistry, 2008).

Assays:
[1] = target: T1, methionine synthase reductase (MSR), human, I22/S175 background (Homo sapiens, UniProt Q9UBK8, A129T); test: isothermal titration calorimetry; assay type: binding
T1 sequence (Q9UBK8 1-698 A129T): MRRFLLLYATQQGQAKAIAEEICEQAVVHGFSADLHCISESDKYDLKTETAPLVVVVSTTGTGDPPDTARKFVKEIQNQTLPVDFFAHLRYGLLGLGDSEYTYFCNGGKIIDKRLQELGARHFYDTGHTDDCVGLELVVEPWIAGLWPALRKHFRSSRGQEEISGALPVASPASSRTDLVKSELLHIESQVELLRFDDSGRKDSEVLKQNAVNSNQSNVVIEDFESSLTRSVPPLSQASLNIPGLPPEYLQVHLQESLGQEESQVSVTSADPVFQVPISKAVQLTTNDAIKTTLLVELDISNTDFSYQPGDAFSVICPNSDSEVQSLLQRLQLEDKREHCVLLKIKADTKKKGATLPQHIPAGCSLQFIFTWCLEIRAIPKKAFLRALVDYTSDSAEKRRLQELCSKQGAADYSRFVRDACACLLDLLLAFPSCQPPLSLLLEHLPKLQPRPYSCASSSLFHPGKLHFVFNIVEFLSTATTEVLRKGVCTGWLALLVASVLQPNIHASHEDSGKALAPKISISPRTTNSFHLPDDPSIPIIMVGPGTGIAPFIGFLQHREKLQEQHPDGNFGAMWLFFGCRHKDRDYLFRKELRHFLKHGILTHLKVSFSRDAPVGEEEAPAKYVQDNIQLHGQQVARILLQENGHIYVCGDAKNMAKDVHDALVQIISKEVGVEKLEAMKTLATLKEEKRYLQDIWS
Procedure, shortened: (§1)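 Recombinant wild-type or A129T MSR, 30-50 µM by Bradford and A454, was dialysed overnight against 50 mM Tris-HCl pH 7.5, filtered and degassed. NADP+ (500-850 µM) in the syringe was injected stepwise at 300 s intervals. Heats were corrected for dilution using post-saturation injections and fitted to a single-site model for KA and ΔH°. Runs were done in duplicate or triplicate.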

[2] = target: T2, methionine synthase reductase (MSR), human, I22/S175 background (Homo sapiens, UniProt Q9UBK8); test: isothermal titration calorimetry; assay type: binding
T2 sequence (Q9UBK8 1-698): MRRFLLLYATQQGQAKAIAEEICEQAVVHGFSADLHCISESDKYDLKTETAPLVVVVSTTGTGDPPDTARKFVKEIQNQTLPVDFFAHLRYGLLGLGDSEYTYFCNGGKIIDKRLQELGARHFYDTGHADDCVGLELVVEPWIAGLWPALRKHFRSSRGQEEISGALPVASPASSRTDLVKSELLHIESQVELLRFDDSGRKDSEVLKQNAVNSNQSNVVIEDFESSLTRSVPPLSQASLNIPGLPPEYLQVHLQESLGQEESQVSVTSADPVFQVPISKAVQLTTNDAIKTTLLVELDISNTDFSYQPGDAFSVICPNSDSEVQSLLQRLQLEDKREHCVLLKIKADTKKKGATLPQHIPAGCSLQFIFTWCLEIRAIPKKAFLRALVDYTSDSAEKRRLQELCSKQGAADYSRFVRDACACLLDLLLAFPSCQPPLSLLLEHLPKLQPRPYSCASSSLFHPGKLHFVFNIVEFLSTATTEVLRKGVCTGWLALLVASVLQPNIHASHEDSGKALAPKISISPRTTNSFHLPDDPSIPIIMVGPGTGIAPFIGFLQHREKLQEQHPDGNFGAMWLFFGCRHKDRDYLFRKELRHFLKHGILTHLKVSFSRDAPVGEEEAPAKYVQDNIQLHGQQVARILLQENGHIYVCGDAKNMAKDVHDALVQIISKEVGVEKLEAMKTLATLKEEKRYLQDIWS
Procedure, shortened: as §1

purified protein = substrate: NC(=O)C1=CN([C@@H]2O[C@H](COP(=O)(O)OP(=O)(O)OC[C@H]3O[C@@H](n4cnc5c(N)ncnc54)[C@H](OP(=O)(O)O)[C@@H]3O)[C@@H](O)[C@H]2O)C=CC1; test: purified protein; assay type: biochemical, Homo sapiens; conditions: cytochrome c as acceptor, 50 mM Tris pH 7.5, 37°C

**Q.** How did the Kd [1] turn out when NC(=O)c1ccc[n+]([C@@H]2O[C@H](COP(=O)(O)OP(=O)(O)OC[C@H]3O[C@@H](n4cnc5c(N)ncnc54)[C@H](OP(=O)(O)O)[C@@H]3O)[C@@H](O)[C@H]2O)c1 [NADP^+] was run?
**A.** 32 ± 2.9 µM

**Q.** What about the Kd [2] of the same molecule?
**A.** 54 ± 5.3 µM

B1: methionine synthase reductase (MSR), human, I22/S175 background (Homo sapiens; A129T) (protein)
chain: MRRFLLLYATQQGQAKAIAEEICEQAVVHGFSADLHCISESDKYDLKTETAPLVVVVSTTGTGDPPDTARKFVKEIQNQTLPVDFFAHLRYGLLGLGDSEYTYFCNGGKIIDKRLQELGARHFYDTGHTDDCVGLELVVEPWIAGLWPALRKHFRSSRGQEEISGALPVASPASSRTDLVKSELLHIESQVELLRFDDSGRKDSEVLKQNAVNSNQSNVVIEDFESSLTRSVPPLSQASLNIPGLPPEYLQVHLQESLGQEESQVSVTSADPVFQVPISKAVQLTTNDAIKTTLLVELDISNTDFSYQPGDAFSVICPNSDSEVQSLLQRLQLEDKREHCVLLKIKADTKKKGATLPQHIPAGCSLQFIFTWCLEIRAIPKKAFLRALVDYTSDSAEKRRLQELCSKQGAADYSRFVRDACACLLDLLLAFPSCQPPLSLLLEHLPKLQPRPYSCASSSLFHPGKLHFVFNIVEFLSTATTEVLRKGVCTGWLALLVASVLQPNIHASHEDSGKALAPKISISPRTTNSFHLPDDPSIPIIMVGPGTGIAPFIGFLQHREKLQEQHPDGNFGAMWLFFGCRHKDRDYLFRKELRHFLKHGILTHLKVSFSRDAPVGEEEAPAKYVQDNIQLHGQQVARILLQENGHIYVCGDAKNMAKDVHDALVQIISKEVGVEKLEAMKTLATLKEEKRYLQDIWS
**Q.** For B1, which Km (purified protein) is on record?
**A.** 2.8 µM
